Results reported in ChEMBL document CHEMBL2203198, “Prodrugs of a CXC Chemokine-12 (CXCL12) Neutraligand Prevent Inflammatory Reactions in an Asthma Model in Vivo” (ACS Med Chem Lett, 2012).
In brackets after ≈: the same amount, converted by molar mass. Activity calls are given as the source filed them. The calls are words filed in the database; no cut-off is given here.

What was measured:
Mus musculus [1] = test: Prodrug activation in ovalbumin sensitized Balb/c mouse hypereosinophilia model assessed as chalcone-4 release in lungs at 30 nmol/kg administered intranasally; format: organism-based; conditions: in vivo, inhaled_or_intranasal
Mus musculus [2] = test: Antiinflammatory activity in ovalbumin sensitized Balb/c mouse hypereosinophilia model assessed as inhibition of lymphocyte recruitment at 22 nmol/kg administered intranasally 2 hrs prior to ovalbumin challenge for 3 days; format: functional, organism-based
In short: (§1)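 8-day airway hypereosinophilia model in OVA-sensitized mice; OVA (10 μg in 25 μL saline, 12.5 μL/nostril) given intranasally on days 5, 6, 7 under ip ketamine 50 mg/kg/xylazine 3.33 mg/kg. Compound in PBS (25 μL) given intranasally 2 h before each challenge. BAL cell counts by hemocytometer plus Hemacolor-stained cytospin differentials (≥400 cells), as absolute numbers; n = 6 mice/group.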

Mus musculus [3] = test: Antiinflammatory activity in ovalbumin sensitized Balb/c mouse hypereosinophilia model assessed as inhibition of macrophage recruitment at 22 nmol/kg administered intranasally 2 hrs prior to ovalbumin challenge for 3 days; format: functional, organism-based; in short: as §1
Mus musculus [4] = test: Antiinflammatory activity in ovalbumin sensitized Balb/c mouse hypereosinophilia model assessed as inhibition of neutrophil recruitment at 22 nmol/kg administered intranasally 2 hrs prior to ovalbumin challenge for 3 days; format: functional, organism-based; in short: as §1
Mus musculus [5] = test: Antiinflammatory activity in ovalbumin sensitized Balb/c mouse hypereosinophilia model assessed as inhibition of eosinophil recruitment at 22 nmol/kg administered intranasally 2 hrs prior to ovalbumin challenge for 3 days; format: functional; in short: as §1
[6] = molecular target: T1, C-X-C chemokine receptor type 4 (Homo sapiens, UniProt P61073); test: Inhibition of EGFP-tagged human CXCR4 expressed in HEK293 cells assessed as inhibition of CXCL12-TR binding at 5 uM incubated for 5 mins prior to CXCL12-TR addition by FRET assay; format: cell-based
T1 sequence (P61073 whole entry): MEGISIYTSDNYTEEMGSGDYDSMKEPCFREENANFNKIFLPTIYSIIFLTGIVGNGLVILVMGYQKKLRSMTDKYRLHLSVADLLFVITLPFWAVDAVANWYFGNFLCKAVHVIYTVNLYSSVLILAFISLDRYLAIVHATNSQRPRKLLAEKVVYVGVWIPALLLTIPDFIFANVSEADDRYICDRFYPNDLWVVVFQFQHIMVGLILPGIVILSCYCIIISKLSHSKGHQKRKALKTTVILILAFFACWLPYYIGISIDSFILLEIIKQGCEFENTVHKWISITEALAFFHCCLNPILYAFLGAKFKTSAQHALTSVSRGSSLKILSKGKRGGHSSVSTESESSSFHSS
In short: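 Binding of Texas Red-labelled CXCL12 (100 nM) to EGFP-tagged CXCR4 read by FRET as real-time decline of EGFP emission at 510 nm. Compound tested at 5 μM; percent inhibition of binding reported.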

[7] = molecular target: T1, C-X-C chemokine receptor type 4; test: Inhibition of EGFP-tagged human CXCR4 expressed in HEK293 cells assessed as inhibition of CXCL12-TR binding incubated for 5 mins prior to CXCL12-TR addition by FRET assay; format: cell-based
[8] = Half life in mouse lung homogenate by LC-MS analysis; format: ADME, tissue-based
In short: (§2)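 Freshly prepared compound solutions (10 μM) incubated at 37 °C in PBS, mouse serum or mouse lung homogenate. Parent and released product followed by LC-MS, RP-HPLC on C18 with ammonium acetate pH 7.4/acetonitrile gradient, 365 nm detection. Half-life taken from disappearance over time.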

[9] = Half life in mouse serum by LC-MS analysis; format: ADME, cell-free; in short: as §2
[10] = Half life in PBS buffer by LC-MS analysis; format: physicochemical; in short: as §2
[11] = Solubility of the compound in HEPES buffer at pH 7.4 after 24 hrs; format: physicochemical
In short: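 Thermodynamic solubility in aqueous HEPES buffer, pH 7.4, 22 °C, after 24 h incubation; tested up to 30 mM.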

Mus musculus [12] = test: Antiinflammatory activity in ovalbumin sensitized Balb/c mouse hypereosinophilia model assessed as inhibition of lymphocyte recruitment at 30 nmol/kg administered intranasally 2 hrs prior to ovalbumin challenge measured 24 hrs post the last ovalbumin challenge by BAL analysis; format: functional, organism-based; in short: as §1
Mus musculus [13] = test: Antiinflammatory activity in ovalbumin sensitized Balb/c mouse hypereosinophilia model assessed as inhibition of macrophage recruitment at 30 nmol/kg administered intranasally 2 hrs prior to ovalbumin challenge measured 24 hrs post the last ovalbumin challenge by BAL analysis; format: functional, organism-based; in short: as §1
Mus musculus [14] = test: Antiinflammatory activity in ovalbumin sensitized Balb/c mouse hypereosinophilia model assessed as inhibition of neutrophil recruitment at 30 nmol/kg administered intranasally 2 hrs prior to ovalbumin challenge measured 24 hrs post the last ovalbumin challenge by BAL analysis; format: functional, organism-based; in short: as §1
Mus musculus [15] = test: Antiinflammatory activity in ovalbumin sensitized Balb/c mouse hypereosinophilia model assessed as inhibition of eosinophil recruitment at 30 nmol/kg administered intranasally 2 hrs prior to ovalbumin challenge measured 24 hrs post the last ovalbumin challenge by BAL analysis; format: functional; conditions: inhaled or nasal; in short: as §1
Mus musculus [16] = test: Prodrug activation in ovalbumin sensitized Balb/c mouse hypereosinophilia model assessed as chalcone-4 release in lungs at 22 nmol/kg administered intranasally after 15 mins; format: organism-based; conditions: in vivo, inhaled_or_intranasal, 0.25 h
In short: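 LC-MS detection of released parent chalcone in mouse lung tissue 15 min after intranasal dosing of prodrug.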

Mus musculus [17] = test: Antiinflammatory activity in ovalbumin sensitized Balb/c mouse hypereosinophilia model assessed as inhibition of eosinophil recruitment administered intranasally 2 hrs prior to ovalbumin challenge for 3 days; format: functional, organism-based; in short: as §1

SMILES | Drug metabolism (Mus musculus [1]) | inhibition (Mus musculus [2]) | inhibition (Mus musculus [3]) | inhibition (Mus musculus [4]) | inhibition (Mus musculus [5]) | inhibition [6] | Ki [7] | half-life [8] | half-life [9] | half-life [10] | solubility at 24 h [11] | inhibition (Mus musculus [12]) | inhibition (Mus musculus [13]) | inhibition (Mus musculus [14]) | inhibition in vivo at 0.03 µmol/kg (Mus musculus [15]) | Drug metabolism (Mus musculus [16]) | IC50 (Mus musculus [17]) | inhibition in vivo at 0.022 µmol/kg (Mus musculus [5]; inhaled or nasal)
COc1cc(/C=C/C(=O)c2ccc(Cl)cc2)ccc1O | Active | inactive | inactive | inactive | inactive | 90% | 53 nM | > 6 h | > 10 h | > 10 h | 9 µM (≈ 2.6 µg/mL) |  |  |  |  |  |  | 
COc1cc(/C=C/C(=O)c2ccc(Cl)cc2)ccc1OC(=O)[C@H](N)CO.Cl | Active |  |  |  |  | 15% |  | < 0.0833 h | < 0.0833 h | 0.2 h | 42 µM | Active | inactive | Active | 67% |  |  | 
COc1cc(/C=C/C(=O)c2ccc(Cl)cc2)ccc1OS(=O)(=O)[O-].[Na+] | Active |  |  |  |  | 4% |  | 0.5 h | > 10 h | > 10 h | 1430 µM | Active | inactive | Active | 69% |  |  | 
COc1cc(/C=C/C(=O)c2ccc(Cl)cc2)ccc1OP(=O)([O-])[O-].[Na+].[Na+] | Active | Active | inactive | Active |  | 5% |  | < 0.25 h | 2 h | > 10 h | > 30000 µM | Active | inactive | Active | 64% | Active | 10 nmol/kg | 56%
